# High-throughput results (PubChem BioAssay)
# LEDGF integ inh = blocks HIV-1 LEDGF/p75-dependent DNA integration; TR-FRET IN-LEDGF/p75 DNA integration, Eu/Cy5; inhibition, % at 3.7 µM; actives 0.64% (n = 370,000); AID 743269;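 active = inhibition above the screen-wide mean plus 3 SD, cut at about 13% in these data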;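 also: signal is the Cy5 over europium emission ratio at 671 and 618 nm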
# UHRF1 MBD2 ctr = blocks human UHRF1 binding to methylated DNA | AID 687016 | Q96T88 | inhibition, % at 4.4 µM | actives 0.75% (n = 370,000) | UHRF1 binding to methylated oligo, TR-FRET; in the data active = inhibition above about 21%;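 also: UHRF1 SRA domain binding a hemimethylated CpG hairpin DNA probe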
# CASP6 VEID inh = inhibitors of human caspase-6 | AID 686996 | inhibition, % at 12.5 µM | purified caspase-6, Z-VEID-R110 cleavage fluorescence | actives 0.53% (n = 350,000);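 active = mean inhibition across replicates at least about 35%, with every replicate also reaching that limit, limit read from the data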
# Target sequence (P55212 24-179 limits assumed): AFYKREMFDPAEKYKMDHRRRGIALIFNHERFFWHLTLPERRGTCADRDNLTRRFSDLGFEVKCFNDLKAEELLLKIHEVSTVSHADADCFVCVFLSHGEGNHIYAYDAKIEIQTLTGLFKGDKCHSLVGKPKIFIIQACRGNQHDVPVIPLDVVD
# Target sequence (P55212 194-293 limits assumed): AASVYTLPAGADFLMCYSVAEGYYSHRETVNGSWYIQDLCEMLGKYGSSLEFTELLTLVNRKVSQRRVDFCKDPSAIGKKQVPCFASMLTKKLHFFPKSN
# MBD2 DNA inh = inhibitors of human MBD2 binding to methylated oligonucleotide. actives 0.31% (n = 370,000). inhibition, % at 4.4 µM. TR-FRET. AID 686964; in the data active = inhibition above about 13%
# TDP2 absorb = blocks human TDP2 phosphodiesterase activity; O95551; recombinant TDP2, T5PNP hydrolysis, p-nitrophenol absorbance 415 nm; inhibition, % at 12.8 µM; actives 0.34% (n = 370,000); AID 720702;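 active = inhibition above the mean of all tested compounds plus 3 SD, set per campaign, cut at about 25% in these data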
#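 test system = human TDP2 enzyme | input = TDP2 enzyme at 120 nM final | medium = 50 mM Tris-HCl pH 7.5 with Mg2+, KCl, DTT, BSA | also added = T5PNP substrate, 5 mM | times = 2 h at 37 °C | technique = epi absorbance | benchmarks = high control without enzyme, low control DMSO plus TDP2 | replication = each compound tested once, singlicate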
# NSD2 HMT inh = NSD2 (human) methyltransferase inhibition | O96028 | NSD2 peptide methylation, AlphaScreen, 120 min | inhibition, % at 12.5 µM | actives 0.54% (n = 310,000); in the data active = inhibition above about 50%
# Hits are given with their value; . = inactive; / = no result shown. Shown are actives, neighbours in structure and some others; about 1.8% of the full set was active somewhere.
SMILES,LEDGF integ inh,UHRF1 MBD2 ctr,CASP6 VEID inh,MBD2 DNA inh,TDP2 absorb,NSD2 HMT inh
COC(=O)C1CN(C2CC2)CCS(=O)(=O)N1Cc1cn(Cc2ccc(OC)cc2)nn1 (centres undefined),.,.,/,.,.,/
CN(Cc1ccco1)c1ncnc2ccc(-c3ccoc3)cc12,20,22,39,.,.,/
CCOC(=O)c1oc2ccccc2c1NC(=O)C(C)(C)C,.,52,.,.,.,.
Cc1cccc(NC(=O)CN2C(=O)N/C(=C/c3ccc(-c4cccc(C(=O)O)c4C)o3)C2=O)c1,.,.,.,.,.,.
O=[n+]1cc(-c2ccccc2)n([O-])c2c1CCC2,.,21,/,.,.,.
CCOc1ccc(NC(=O)CCS(=O)(=O)c2ccc(Br)cc2)cc1,.,.,66,.,.,.
C[C@@H]1CN([C@@H](C)CO)C(=O)c2cc(NC(=O)C3CCCCC3)ccc2O[C@H]1CN(C)Cc1ccncc1,/,/,.,/,/,/
COc1cc(NC(=O)CCc2nnc3ccc(N4CCCCC4)nn23)cc(OC)c1OC,.,.,.,.,.,.
C[C@H]1CCCCO[C@@H](CN(C)C(=O)Cc2ccccc2)[C@@H](C)CN([C@@H](C)CO)C(=O)c2cc(NC(=O)c3ccncc3)ccc2O1,/,/,.,/,/,/
CCCCCn1c(=O)[nH]c2cc(C(=O)N3CCN(CC)CC3)ccc2c1=O,.,25.5,/,.,.,.
Cc1cc[n+](-c2[nH]c(=O)sc2/C=N/NC([S-])=Nc2ccccc2)cc1,.,.,41.0,.,.,.
CN(C)C(=O)c1cc2c(c(-c3cccc(C4=CCCCC4)c3)n1)[C@@H](CCO)N(S(C)(=O)=O)C2,/,/,.,/,/,/
CC(C)NC(=O)C1(C)Cc2c(-c3cccc(C(F)(F)F)c3)ccnc2O1 (centres undefined),.,38,.,.,.,.
CC1=C(C(=O)N2CCOCC2)C(c2ccc(O)cc2)NC(=S)N1 (centres undefined),.,.,/,.,.,.
CCOC(=O)[C@H]1[C@H]2COc3ccc(Cl)cc3[C@@H]2N2C(=O)CN(Cc3ccc(OC)cc3)C(=O)[C@@]12C,.,.,.,.,.,/
C[C@@H]1CN([C@@H](C)CO)C(=O)CCCn2nncc2CO[C@@H]1CN(C)S(=O)(=O)c1ccc(-n2cccn2)cc1,.,.,.,.,.,/
O=C(COC(=O)c1cc(Cl)nc(Cl)c1)NC1CCCCC1,/,/,/,/,/,.
COc1ccc(NC(=O)CN2C(=O)S/C(=C/c3cccn3-c3ccc(C(=O)O)cc3)C2=O)cc1,.,.,72,.,.,.
Cc1ccc(C)c(OCCC(=O)N2CCN(S(=O)(=O)c3cc(F)ccc3F)CC2)c1,.,.,45,.,.,.
CC(C)N(CC#CCC(O)(c1ccccc1)c1ccccc1)CCO,.,26.1,/,.,.,.
COC(=O)c1ccccc1NC(=O)C(=O)NCc1ccncc1,.,42,.,.,.,.
S=C(NCc1ccncc1)Nc1cccc(Cl)c1,.,.,/,.,.,.
C[C@H]1CN([C@@H](C)CO)S(=O)(=O)c2ccc(C#Cc3ccccc3F)cc2O[C@@H]1CN(C)C,/,/,.,/,/,/
COC(=O)c1cc(S(=O)(=O)N2CCOCC2)c(Cl)cc1N1CCOCC1,.,.,/,.,.,.
COCC(=O)N1CC2(CN(Cc3ccc(OC)cc3)C2)c2c([nH]c3cc(OC)ccc23)[C@H]1CO,/,/,.,/,/,/
SMILES,LEDGF integ inh,UHRF1 MBD2 ctr,CASP6 VEID inh,MBD2 DNA inh,TDP2 absorb,NSD2 HMT inh
CC(=O)N(C)C[C@H]1Oc2cc(C#CC3CCCC3)ccc2S(=O)(=O)N([C@H](C)CO)C[C@H]1C,/,/,.,/,/,/
COc1cc(/C=C2\C(=N)N3N=C(S(C)(=O)=O)SC3=NC2=O)cc(OC)c1OCCOc1ccccc1C,.,.,41.6,.,.,.
COc1ccc(S(=O)(=O)Nc2ccc3c(c2)C(=O)N([C@@H](C)CO)C[C@H](C)[C@@H](CN(C)S(=O)(=O)c2ccc(C)cc2)O3)cc1,/,/,.,/,/,/
COc1ccc(/C=N\NC(=O)c2cc(O)c(O)c(O)c2)cc1COc1ccc(C(=O)OCC(C)C)cc1,.,.,44,.,.,.
CN(C)c1ccc(-c2[nH][nH]c(=O)c2NC(=O)c2ccccn2)cc1,.,.,98.9,14.8,87.0,/
CN1C2=N[C@@H](c3ccc(Br)cc3)CC(=O)N2/C(=C\c2ccccc2)[C@@H]1c1ccccc1,.,.,/,.,.,/
O=C(Cc1cccnc1)N1CC2(C1)[C@H](c1ccccc1)[C@H](CO)N2C(=O)C1CCCCC1,/,/,.,/,/,/
COc1ccc(C(c2c(NC(=O)c3ccco3)sc(C)c2C)N2CCOCC2)cc1 (centres undefined),.,.,55,.,.,.
COc1cc(/C=C2/C(=O)N(c3ccc(C(=O)O)cc3)N=C2C)cc(OC)c1O,.,.,.,.,.,.
